# Rin1 Abl inh: inhibitors of Rin1-Abl protein binding, primary screen, biochemical, TR-FRET; inhibition, % at 7.35 µM; Tyrosine-protein kinase ABL1 (Homo sapiens) + Ras and Rab interactor 1 (Homo sapiens), …; hit rate 0.4% among 360,000; AID 588664, 2011; in the data active means inhibition above about 5%, passing the limit was not always enough
# Beta2AR agonist: beta2AR agonists driving receptor internalization, primary screen, cell-based, FAP fluorogen, flow cytometry; Beta-2 adrenergic receptor (Homo sapiens), P07550; Am2.2-beta2AR cells; response, % (test concentration not listed); hit rate 0.43% among 340,000; AID 504454, 2011;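 active means response above a set limit, near 3 SD of response in nonfluorescent compounds, cut at about 42% in these data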
# ABHD5 PLIN5 PPI: ABHD5-PLIN5 interaction inhibitors, primary screen, cell lysate, split luciferase complementation, luminescence; hit rate 0.78% among 360,000; inhibition, % at 4 µM; Perilipin-5 (Homo sapiens) + 1-acylglycerol-3-phosphate O-acyltransferase ABHD5 (Homo …; Split G. princeps luciferase complementation, 4 h;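 active means inhibition above the mean inhibition across every tested compound plus 3 SD, cut at about 22% in these data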
# UHRF1 MBD2 ctr: UHRF1 methylated DNA binding inhibitors, primary screen, counter-screen for MBD2 inhibitor project, biochemical, TR-FRET, human UHRF1, single concentration; E3 ubiquitin-protein ligase UHRF1 (Homo sapiens), Q96T88; UHRF1 binding to methylated oligo; inhibition, % at 4.4 µM; hit rate 0.75% among 370,000; in the data active means inhibition above about 21%;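 further: UHRF1 SRA domain binding a hemimethylated CpG hairpin DNA probe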
# Target sequence (Q96T88 whole entry, looked up, the tested form may be a part): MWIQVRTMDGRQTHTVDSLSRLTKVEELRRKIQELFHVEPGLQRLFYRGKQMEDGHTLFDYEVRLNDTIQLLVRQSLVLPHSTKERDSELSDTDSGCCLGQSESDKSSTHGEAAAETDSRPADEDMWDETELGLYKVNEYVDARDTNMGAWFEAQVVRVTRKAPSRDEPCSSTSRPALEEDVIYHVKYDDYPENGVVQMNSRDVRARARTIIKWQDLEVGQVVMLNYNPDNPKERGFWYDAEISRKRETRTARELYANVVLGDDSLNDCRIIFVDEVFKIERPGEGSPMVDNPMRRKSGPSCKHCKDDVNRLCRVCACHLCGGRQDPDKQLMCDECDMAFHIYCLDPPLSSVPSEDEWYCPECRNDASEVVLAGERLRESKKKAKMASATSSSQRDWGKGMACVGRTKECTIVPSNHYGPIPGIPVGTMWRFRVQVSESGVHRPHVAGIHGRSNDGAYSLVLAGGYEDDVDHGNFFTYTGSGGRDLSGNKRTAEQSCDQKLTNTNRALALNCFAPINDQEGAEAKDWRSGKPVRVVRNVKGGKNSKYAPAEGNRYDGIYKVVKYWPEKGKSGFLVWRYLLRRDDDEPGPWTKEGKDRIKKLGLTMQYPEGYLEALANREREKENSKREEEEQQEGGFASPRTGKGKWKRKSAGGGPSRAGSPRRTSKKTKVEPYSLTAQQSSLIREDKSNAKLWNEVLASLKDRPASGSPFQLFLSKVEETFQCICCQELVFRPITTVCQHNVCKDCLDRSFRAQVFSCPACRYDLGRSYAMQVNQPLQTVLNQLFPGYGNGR
# MBD2 DNA inh: inhibitors of MBD2 binding to methylated DNA, primary screen, biochemical, TR-FRET, DNA-binding domain, human | MBD2 binding to methylated oligonucleotide | inhibition, % at 4.4 µM | hit rate 0.31% among 370,000; in the data active means inhibition above about 13%
# Arr AP2 block: inhibitors of beta-arrestin/AP2 binding, primary screen, biochemical, GPCR trafficking, flow cytometry; hit rate 0.31% among 340,000; AID 504490, 2011; FITC-arrestin peptide / GST-AP2 beads; AP2 beta2 appendage carries R879A mutation; inhibition, % at 10 µM;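 active means inhibition above a set limit, near 3 SD of compounds lacking own fluorescence, cut at about 54% in these data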
#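 Test system: GST-tagged AP2 beta2-adaptin appendage (R879A) on 4 µm glutathione beads; also added: fluorescein-tagged arrestin peptide at 50 nM final; timing: 12 min plus 1 h, RT; signal: flow cytometry, FL1 (488/535 nm); read-out: percent drop in bead-associated FITC signal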
# ABHD5-PLIN5 conf: ABHD5-PLIN5 interaction inhibitors, confirmation, biochemical, luminescence; shares compounds with ABHD5 PLIN5 PPI; inhibition, % at 4 µM; hit rate 67% among 2,200; AID 651612, 2012; in the data active means inhibition above about 23%
# HNF4 split-luc: HNF4 dimerization inhibitors, counter-screen for ABHD5-PLIN5 interaction inhibitor project, biochemical, split-luciferase complementation, luminescence. shares compounds with ABHD5 PLIN5 PPI. inhibition, % at 4 µM. hit rate 77% among 2,200;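 active means mean inhibition across replicate wells exceeding the computed hit threshold, cut at about 13% in these data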;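 further: light from luciferase halves that rejoin when HNF4 fusion proteins dimerize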
# A number is an active result; – = inactive; · = no result shown. Shown are actives, neighbours in structure and some others; about 2.5% of the full set was active somewhere.
SMILES,Rin1 Abl inh,Beta2AR agonist,ABHD5 PLIN5 PPI,UHRF1 MBD2 ctr,MBD2 DNA inh,Arr AP2 block,ABHD5-PLIN5 conf,HNF4 split-luc
COc1ccc(-n2c(SCC(=O)N3CCCCC3C)nnc2-c2ccncc2)cc1 (stereo not drawn),·,·,·,–,–,·,·,·
CCN(CC)C(=O)N1CCN(C)CC1,–,–,38,–,–,–,80,37
COc1cc(C2/C(=C(\O)c3ccc4c(c3)OCCO4)C(=O)C(=O)N2Cc2ccco2)cc(OC)c1OC (stereo not drawn),–,–,28.7,–,–,–,–,–
Cc1cccc(/C=C/C(=O)c2ccc(NC3=NCCCS3)cc2)c1,–,–,52.3,–,–,–,78.6,60.8
COC(=O)c1cc(=O)n(Cc2ccco2)c(=Nc2ccc(F)cc2)s1,–,–,31,·,·,–,65,44
O=C(c1ccccc1)C(CCC(CN1CCOCC1)C(=O)c1ccccc1)CN1CCOCC1 (stereo not drawn),–,–,57.6,–,–,–,46.0,101.7
CC(=O)c1c(C)[nH]c(C(=O)Nc2ccccc2C)c1C,·,·,·,–,–,·,·,·
Cc1ccc(CS(=O)(=O)c2ncc(Cl)c(C(=O)Nc3nnc(C(C)C)s3)n2)cc1,–,–,57,–,–,–,87,55
Cc1ccc(C)c(/C=C/C(=O)c2ccccc(=O)c2O)c1,–,–,29.8,–,–,–,55.6,34.7
O=C(C=Cc1cccc(O)c1)c1ccccc1O,–,56,45,–,–,–,93,75
CC1(C)c2ccccc2N2CC(=O)NC21/C=C/c1ccco1 (stereo not drawn),–,–,26.9,–,–,–,–,21.3
S=C(NCCc1ccccn1)NC1CC2CCC1C2 (stereo not drawn),–,–,62,–,–,–,–,–
CCOC(=O)[C@]12CCCCC/C=C\1N(Cc1ccc(OC)cc1)C(=O)[C@H]2CC(=O)N1CCSCC1,·,·,·,–,–,·,·,·
CC(C)c1nnc(NC(=O)CS(=O)(=O)Cc2ccccc2)s1,–,–,–,–,–,–,·,·
COc1ccc(C2C(C(=O)Nc3cc(OC)c(OC)c(OC)c3)CCC(=O)N2c2ccc(OC)cc2)cc1 (stereo not drawn),·,·,·,–,–,·,·,·
Cc1onc(-c2c(Cl)cccc2Cl)c1C(=O)c1ccc(F)cc1,–,–,–,–,–,–,·,·
Cc1ccc(Sc2ncccc2C(=O)NCC(c2ccc(F)cc2)N2CCOCC2)cc1C (stereo not drawn),–,–,–,–,–,–,·,·
O=C(Nc1ccc2c(c1)OCO2)C(c1ccccc1)N1CCCCC1 (stereo not drawn),–,–,–,–,–,–,·,·
COC(=O)C1CCN(c2cc(=O)n(-c3ccc(OC)cc3)c(=O)[nH]2)CC1,–,–,24.3,–,–,–,–,–
O=C1C=CC(O)C2(CO)OC12 (stereo not drawn),–,·,67,–,–,·,91,91
Cc1[nH]nc(C(F)(F)F)c1N=NN1CCOCC1,–,–,49.6,–,–,–,41.0,75.5
O=C(NCc1ccc2c(c1)OCO2)c1ccccc1Cl,–,–,–,–,–,–,·,·
CC(C)[C@H](NC(=O)OC(C)(C)C)C(=O)N1CCC(Oc2cccnc2)CC1,·,·,·,–,–,·,·,·
O=C(NCCCn1ccnc1)/C(=C\c1ccc(Br)cc1)NC(=O)c1ccccc1,–,–,–,–,–,–,·,·
C=CCN(CC#CC1=CCCCC1)CC1CC1,·,·,·,–,–,·,·,·
SMILES,Rin1 Abl inh,Beta2AR agonist,ABHD5 PLIN5 PPI,UHRF1 MBD2 ctr,MBD2 DNA inh,Arr AP2 block,ABHD5-PLIN5 conf,HNF4 split-luc
FC(F)(F)c1cccc(NC(=S)N(CCCN2CCCC2)Cc2cccn2Cc2ccc(Cl)cc2)c1,–,–,42,–,–,–,–,–
CN1CCN(C2=Cc3ccccc3Sc3cc(F)ccc32)CC1,–,–,23.3,–,–,–,–,–
CCOC(=O)COc1ccc(Br)cc1/C=C/c1[nH]c(=O)[nH]c(=O)c1[N+](=O)[O-],–,–,65,–,–,–,76,85
Cc1ccc([N+](=O)[O-])cc1NC(=O)CSc1nncn1-c1ccccn1,–,–,24,–,–,–,–,–
CC(C)Oc1ccc(CCC(=O)N/N=C/c2ccc3c(c2)OCO3)cc1,–,–,–,–,–,–,·,·
Cc1[nH]c2ccccc2c1C1=CC(=O)C=CC1=O,–,–,49,–,–,–,46,80
Cn1c(NCCN(CCO)CCCc2ccc([N+](=O)[O-])cc2)cc(=O)n(C)c1=O,–,–,30,–,–,–,–,–
N=c1c2c(-c3ccccc3)c(-c3ccccc3)n(Cc3ccccc3)c2ncn1C1CCOCC1,·,·,·,–,–,·,·,·
CCOC(=O)C1CCN(c2c(C(=O)c3ccccc3)cnc3ccc(CC)cc23)CC1,–,–,–,–,–,–,·,·
CC(C)(C)S(=O)N1Cc2cc(C(=O)NCc3ccc(Oc4ccccc4)cc3)nc(-c3cccc(-c4cc5ccccc5o4)c3)c2[C@H]1CCO (stereo partly drawn),–,·,–,–,–,·,·,·
CCOC(=O)c1c(-c2ccc(C)o2)csc1NC(=O)CSc1ncn[nH]1,–,–,44,–,–,–,–,52
Cc1ccc(CC2(OCCN(C)C)CCC(C(C)(C)C)CC2)cc1 (stereo not drawn),–,–,26,–,–,–,30,–
COc1ccccc1N=CC=C1OC(C)(C)C(C)(C)O1,–,–,37.4,–,–,–,–,–
COc1cc2c(cc1NC(=O)CSCC(=O)O)oc1ccccc12,–,–,–,–,–,–,·,·
CCOC(=O)/C(=C/c1ccc(OC(F)F)cc1)C1=Nn2c(nnc2-c2ccc(Cl)cc2)SC1,–,–,41.9,–,–,–,101.0,91.0
CC(C)CC(NC(=O)OCc1ccccc1)C(=O)NC(Cc1ccccc1)C(=O)CCl (stereo not drawn),–,–,24.4,–,–,–,88.3,88.2
COc1ccc(/C(O)=C2\C(=O)C(=O)N(Cc3ccco3)C2c2cc(OC)ccc2OC)cc1 (stereo not drawn),–,–,29.2,–,–,–,–,–
CCN(CC)c1ccc(C=NNC(=O)Cc2cc(=O)[nH][nH]2)c(O)c1,·,·,·,–,–,·,·,·

# Compound activity from PubChem BioAssay.
